Measurements from ChEMBL document CHEMBL5335788, “Synthesis and evaluation of aromatic BDSF bioisosteres on biofilm formation and colistin sensitivity in pathogenic bacteria” (Eur J Med Chem, 2023).
Calls of active or inactive are those of the source. No cut-off for these calls is given here.

Tests used:
Escherichia coli [1] = assay: Antimicrobial activity against Escherichia coli ATCC 9637 assessed as microbial growth inhibition at 50 uM incubated for 20 hrs by broth microdilution method; assay type: functional, organism-based
Procedure, shortened: (§1)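 Overnight cultures in cation-adjusted Mueller-Hinton broth, subcultured 1:100; log-phase cells at final 1×10^5 cfu/mL exposed to sulfonamide at final 0.05 mM (from 10 mM DMSO stock) for 20 h at 37 °C. OD550 read after shaking. Growth expressed as percent of 0.5% DMSO control wells. Screened at least twice.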

Burkholderia multivorans [2] = assay: Potentiation of colistin-induced antibacterial activity against Burkholderia multivorans B10 assessed as colistin MIC at 50 uM incubated for 20 hrs by susceptibility testing (Rvb > 128 ug/ml); assay type: functional
Procedure, shortened: (§2)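 Colistin MIC by broth microdilution in cation-adjusted Mueller-Hinton broth, log-phase cells at final 5×10^5 cfu/mL. Two-fold colistin dilutions in duplicate with sulfonamide at final 0.05 mM (from 10 mM DMSO stock); 20 h at 37 °C. OD550 read. MIC taken as the lowest colistin level reducing growth ≥80% versus growth control. At least two replicates.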

Burkholderia cenocepacia = assay: Potentiation of colistin-induced antibacterial activity against Burkholderia cenocepacia 289 assessed as colistin MIC at 50 uM incubated for 20 hrs by susceptibility testing (Rvb > 256 ug/ml); assay type: functional; procedure, shortened: as §2
Pseudomonas aeruginosa [3] = assay: Potentiation of colistin-induced antibacterial activity against Pseudomonas aeruginosa assessed as colistin MIC at 50 uM incubated for 20 hrs by susceptibility testing (reference value: 1 to 2 ug/ml); assay type: functional; procedure, shortened: as §2
Acinetobacter baumannii [4] = assay: Potentiation of colistin-induced antibacterial activity against Acinetobacter baumannii ATCC 15308 assessed as colistin MIC at 50 uM incubated for 20 hrs by susceptibility testing (reference value: 0.25 to 0.5 ug/ml); assay type: functional; procedure, shortened: as §2
[5] = test system: Stenotrophomonas maltophilia; assay: Potentiation of colistin-induced antibacterial activity against Stenotrophomonas maltophilia K279a assessed as colistin MIC at 50 uM incubated for 20 hrs by susceptibility testing (reference value: 2 to 8 ug/ml); assay type: functional; procedure, shortened: as §2
Pseudomonas aeruginosa [6] = assay: Inhibition of biofilm formation in Pseudomonas aeruginosa PAO1 at 0.05 mM incubated for 24 hrs by crystal violet method; assay type: functional, organism-based
Procedure, shortened: (§3)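 Crystal violet assay in LB: log-phase bacteria at final 1×10^5 cfu/mL with sulfonamide at final 0.05 mM, 24 h at 37 °C. Biomass read at OD620, then wells washed, biofilm heat-fixed 65 °C 15 min, stained 0.1% crystal violet 15 min, dye eluted in 30% acetic acid, OD550 read. Neat DMSO control taken as 100%. Duplicates, at least two independent experiments; one-way ANOVA.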

Burkholderia cepacia = assay: Potentiation of colistin-induced antibacterial activity against Burkholderia cepacia R6193 assessed as colistin MIC at 50 uM incubated for 20 hrs by susceptibility testing (Rvb > 256 ug/ml); assay type: functional; procedure, shortened: as §2
Escherichia coli [7] = assay: Potentiation of colistin-induced antibacterial activity against Escherichia coli ATCC 9637 assessed as colistin MIC at 50 uM incubated for 20 hrs by susceptibility testing (reference value: 0.125 to 0.25 ug/ml); assay type: functional; procedure, shortened: as §2
[8] = test system: Stenotrophomonas maltophilia; assay: Inhibition of biofilm formation in Stenotrophomonas maltophilia K279a clinical isolate of rpf-1 subpopulation at 0.05 mM incubated for 24 hrs by crystal violet method; assay type: functional, organism-based; procedure, shortened: as §3
Acinetobacter baumannii [9] = assay: Antimicrobial activity against Acinetobacter baumannii ATCC 15308 assessed as microbial growth inhibition at 50 uM incubated for 20 hrs by broth microdilution method; assay type: functional, organism-based; procedure, shortened: as §1
Pseudomonas aeruginosa [10] = assay: Antimicrobial activity against Pseudomonas aeruginosa PAO1 assessed as microbial growth inhibition at 50 uM incubated for 20 hrs by broth microdilution method; assay type: functional, organism-based; procedure, shortened: as §1
Acinetobacter baumannii [11] = assay: Inhibition of biofilm formation in Acinetobacter baumannii ATCC 15308 at 0.05 mM incubated for 24 hrs by crystal violet method relative to control; assay type: functional; details: ATCC 15308, 24 h; procedure, shortened: as §3
Burkholderia multivorans [12] = assay: Inhibition of biofilm formation in Burkholderia multivorans B10 at 0.05 mM incubated for 24 hrs by crystal violet method relative to control; assay type: functional; details: B10, 24 h; procedure, shortened: as §3
Escherichia coli [13] = assay: Inhibition of biofilm formation in Escherichia coli ATCC 9637 at 0.05 mM incubated for 24 hrs by crystal violet method relative to control; assay type: functional; details: ATCC 9637, 24 h; procedure, shortened: as §3

CCCCCCCCCc1ccccc1C(=O)NS(=O)(=O)c1ccccc1
growth inhibition (GI) (Escherichia coli [1]): inactive
MIC (Burkholderia multivorans [2]): > 128 mg/L
MIC (Burkholderia cenocepacia): > 256 mg/L
MIC (Pseudomonas aeruginosa [3]): 1 mg/L
MIC (Acinetobacter baumannii [4]): 0.25 mg/L
MIC [5]: 0.5 mg/L
inhibition (Pseudomonas aeruginosa [6]): inactive
MIC (Burkholderia cepacia): > 256 mg/L
MIC (Escherichia coli [7]): 0.25 mg/L
inhibition [8]: inactive
growth inhibition (GI) (Acinetobacter baumannii [9]): inactive
growth inhibition (GI) (Pseudomonas aeruginosa [10]): inactive

CCCCCCCCCc1ccccc1C(=O)NS(=O)(=O)c1ccc(F)cc1
growth inhibition (GI) (Escherichia coli [1]): inactive
inhibition at 50 µM (Acinetobacter baumannii [11]): 25%
MIC (Burkholderia multivorans [2]): > 128 mg/L
MIC (Burkholderia cenocepacia): > 256 mg/L
MIC (Pseudomonas aeruginosa [3]): 1 mg/L
MIC (Acinetobacter baumannii [4]): 0.25 mg/L
inhibition at 50 µM (Burkholderia multivorans [12]): 27%
MIC [5]: 0.5 mg/L
inhibition (Pseudomonas aeruginosa [6]): inactive
MIC (Burkholderia cepacia): > 256 mg/L
MIC (Escherichia coli [7]): 0.5 mg/L
inhibition at 50 µM (Escherichia coli [13]): 22%
inhibition [8]: inactive
growth inhibition (GI) (Acinetobacter baumannii [9]): inactive
growth inhibition (GI) (Pseudomonas aeruginosa [10]): inactive

CCCCCCCCCc1ccccc1C(=O)NS(=O)(=O)CCC(F)(F)F
growth inhibition (GI) (Escherichia coli [1]): inactive
MIC (Burkholderia multivorans [2]): > 128 mg/L
MIC (Burkholderia cenocepacia): > 256 mg/L
MIC (Pseudomonas aeruginosa [3]): 1 mg/L
MIC (Acinetobacter baumannii [4]): 0.25 mg/L
MIC [5]: 0.5 mg/L
inhibition (Pseudomonas aeruginosa [6]): inactive
MIC (Burkholderia cepacia): > 256 mg/L
MIC (Escherichia coli [7]): 0.25 mg/L
inhibition [8]: inactive
growth inhibition (GI) (Acinetobacter baumannii [9]): inactive
growth inhibition (GI) (Pseudomonas aeruginosa [10]): inactive

CCCCCCCCCc1ccccc1C(=O)NS(=O)(=O)c1ccc(Cl)cc1
growth inhibition (GI) (Escherichia coli [1]): inactive
MIC (Burkholderia multivorans [2]): > 128 mg/L
MIC (Burkholderia cenocepacia): > 256 mg/L
MIC (Pseudomonas aeruginosa [3]): 4 mg/L
MIC (Acinetobacter baumannii [4]): 1 mg/L
inhibition at 50 µM (Burkholderia multivorans [12]): 47%
MIC [5]: 2 mg/L
inhibition (Pseudomonas aeruginosa [6]): inactive
MIC (Burkholderia cepacia): > 256 mg/L
MIC (Escherichia coli [7]): 1 mg/L
inhibition at 50 µM (Escherichia coli [13]): 59%
inhibition [8]: inactive
growth inhibition (GI) (Acinetobacter baumannii [9]): inactive
growth inhibition (GI) (Pseudomonas aeruginosa [10]): inactive

CCCCCCCCCc1ccccc1C(=O)NS(=O)(=O)c1ccccc1F
growth inhibition (GI) (Escherichia coli [1]): inactive
inhibition at 50 µM (Acinetobacter baumannii [11]): 27%
MIC (Burkholderia multivorans [2]): > 128 mg/L
MIC (Burkholderia cenocepacia): > 256 mg/L
MIC (Pseudomonas aeruginosa [3]): 1 mg/L
MIC (Acinetobacter baumannii [4]): 0.25 mg/L
MIC [5]: 1 mg/L
inhibition (Pseudomonas aeruginosa [6]): inactive
MIC (Burkholderia cepacia): > 256 mg/L
MIC (Escherichia coli [7]): 0.25 mg/L
inhibition [8]: inactive
growth inhibition (GI) (Acinetobacter baumannii [9]): inactive
growth inhibition (GI) (Pseudomonas aeruginosa [10]): inactive

CCCCCCCCCc1ccccc1C(=O)NS(=O)(=O)c1ccccc1Br
growth inhibition (GI) (Escherichia coli [1]): inactive
inhibition at 50 µM (Acinetobacter baumannii [11]): 30%
MIC (Burkholderia multivorans [2]): > 128 mg/L
MIC (Burkholderia cenocepacia): > 256 mg/L
MIC (Pseudomonas aeruginosa [3]): 1 mg/L
MIC (Acinetobacter baumannii [4]): 0.5 mg/L
inhibition at 50 µM (Burkholderia multivorans [12]): 38%
MIC [5]: 0.5 mg/L
inhibition (Pseudomonas aeruginosa [6]): inactive
MIC (Burkholderia cepacia): > 256 mg/L
MIC (Escherichia coli [7]): 0.5 mg/L
inhibition at 50 µM (Escherichia coli [13]): 43%
inhibition [8]: inactive
growth inhibition (GI) (Acinetobacter baumannii [9]): inactive
growth inhibition (GI) (Pseudomonas aeruginosa [10]): inactive

CCCCCCCCCc1ccccc1C(=O)NS(=O)(=O)c1ccc(OC)cc1
growth inhibition (GI) (Escherichia coli [1]): inactive
inhibition at 50 µM (Acinetobacter baumannii [11]): 41%
MIC (Burkholderia multivorans [2]): > 128 mg/L
MIC (Burkholderia cenocepacia): > 256 mg/L
MIC (Pseudomonas aeruginosa [3]): 1 mg/L
MIC (Acinetobacter baumannii [4]): 0.25 mg/L
MIC [5]: 1 mg/L
inhibition (Pseudomonas aeruginosa [6]): inactive
MIC (Burkholderia cepacia): > 256 mg/L
MIC (Escherichia coli [7]): 0.25 mg/L
inhibition [8]: inactive
growth inhibition (GI) (Acinetobacter baumannii [9]): inactive
growth inhibition (GI) (Pseudomonas aeruginosa [10]): inactive

CCCCCCCCCc1ccccc1C(=O)NS(=O)(=O)C1CC1
growth inhibition (GI) (Escherichia coli [1]): inactive
MIC (Burkholderia multivorans [2]): > 128 mg/L
MIC (Burkholderia cenocepacia): > 256 mg/L
MIC (Pseudomonas aeruginosa [3]): 1 mg/L
MIC (Acinetobacter baumannii [4]): 0.125 mg/L
MIC [5]: 1 mg/L
inhibition (Pseudomonas aeruginosa [6]): inactive
MIC (Burkholderia cepacia): > 256 mg/L
MIC (Escherichia coli [7]): 0.125 mg/L
inhibition [8]: inactive
growth inhibition (GI) (Acinetobacter baumannii [9]): inactive
growth inhibition (GI) (Pseudomonas aeruginosa [10]): inactive

CCCCCCCCCc1ccccc1C(=O)NS(=O)(=O)c1cccc(F)c1
growth inhibition (GI) (Escherichia coli [1]): inactive
inhibition at 50 µM (Acinetobacter baumannii [11]): 27%
MIC (Burkholderia multivorans [2]): > 128 mg/L
MIC (Burkholderia cenocepacia): > 256 mg/L
MIC (Pseudomonas aeruginosa [3]): 1 mg/L
MIC (Acinetobacter baumannii [4]): 0.25 mg/L
MIC [5]: 0.5 mg/L
inhibition (Pseudomonas aeruginosa [6]): inactive
MIC (Burkholderia cepacia): > 256 mg/L
MIC (Escherichia coli [7]): 0.25 mg/L
inhibition [8]: inactive
growth inhibition (GI) (Acinetobacter baumannii [9]): inactive
growth inhibition (GI) (Pseudomonas aeruginosa [10]): inactive

CCCCCCCCCc1ccccc1C(=O)NS(=O)(=O)c1ccc(C(C)(C)C)cc1
growth inhibition (GI) (Escherichia coli [1]): inactive
MIC (Burkholderia multivorans [2]): > 128 mg/L
MIC (Burkholderia cenocepacia): > 256 mg/L
MIC (Pseudomonas aeruginosa [3]): 1 mg/L
MIC (Acinetobacter baumannii [4]): 0.5 mg/L
inhibition at 50 µM (Burkholderia multivorans [12]): > 35%
MIC [5]: 4 mg/L
inhibition (Pseudomonas aeruginosa [6]): inactive
MIC (Burkholderia cepacia): > 256 mg/L
MIC (Escherichia coli [7]): 0.5 mg/L
inhibition [8]: inactive
growth inhibition (GI) (Acinetobacter baumannii [9]): inactive
growth inhibition (GI) (Pseudomonas aeruginosa [10]): inactive

CCCCCCCCCc1ccccc1C(=O)NS(=O)(=O)c1ccc([N+](=O)[O-])cc1
growth inhibition (GI) (Escherichia coli [1]): inactive
inhibition at 50 µM (Acinetobacter baumannii [11]): 50%
MIC (Burkholderia multivorans [2]): > 128 mg/L
MIC (Burkholderia cenocepacia): > 256 mg/L
MIC (Pseudomonas aeruginosa [3]): 2 mg/L
MIC (Acinetobacter baumannii [4]): 0.5 mg/L
MIC [5]: 1 mg/L
inhibition (Pseudomonas aeruginosa [6]): inactive
MIC (Burkholderia cepacia): > 256 mg/L
MIC (Escherichia coli [7]): 0.5 mg/L
inhibition [8]: inactive
growth inhibition (GI) (Acinetobacter baumannii [9]): inactive
growth inhibition (GI) (Pseudomonas aeruginosa [10]): inactive

CCCCCCCCC/C=C\C(=O)O
growth inhibition (GI) (Escherichia coli [1]): inactive
inhibition at 50 µM (Acinetobacter baumannii [11]): 38%
MIC (Burkholderia multivorans [2]): > 128 mg/L
MIC (Burkholderia cenocepacia): > 256 mg/L
MIC (Pseudomonas aeruginosa [3]): 1 mg/L
MIC (Acinetobacter baumannii [4]): 0.125 mg/L
MIC [5]: 0.5 mg/L
inhibition (Pseudomonas aeruginosa [6]): inactive
MIC (Burkholderia cepacia): > 256 mg/L
MIC (Escherichia coli [7]): 0.063 mg/L
inhibition [8]: inactive
growth inhibition (GI) (Acinetobacter baumannii [9]): inactive
growth inhibition (GI) (Pseudomonas aeruginosa [10]): inactive
